Tests used:
[1] = tested on: Plasmodium falciparum; assay: Antiplasmodial activity against Plasmodium falciparum 3D7 asexual blood stages after 3 days by HRP2 detection based ELISA method; format: functional, organism-based; details: 3D7, 72 h
How it was run: (§1)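 HRP2-based growth inhibition of P. falciparum asexual blood stages, 3D7 (chloroquine-sensitive) or Dd2 (multidrug-resistant). IC50 from 12 serial dilutions. Mean of at least two independent experiments, each run in duplicate.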

[2] = tested on: Plasmodium falciparum; assay: Antiplasmodial activity against Plasmodium falciparum Dd2 asexual blood stages after 3 days by HRP2 detection based ELISA method; format: functional, organism-based; details: Dd2, 72 h; how it was run: as §1
[3] = tested on: L6; assay: Cytotoxicity against rat L6 cells after 72 hrs by alamar blue assay; format: cell-based; details: L6, 72 h
[4] = Selectivity index, ratio of IC50 for rat L6 cells to IC50 for Plasmodium falciparum 3D7 asexual blood stages; format: toxicity, cell-based; details: read-out: Ratio IC50
How it was run: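 Selectivity index calculated as L6 cytotoxicity IC50 divided by P. falciparum 3D7 IC50, using unrounded cytotoxicity values.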

[5] = tested on: Plasmodium falciparum; assay: Gametocytocidal activity against transgenic Plasmodium falciparum NF54-pfs16-GFP late stage gametocytes after 72 hrs by mitotracker red CM-H2XRos dye based confocal imaging assay; format: functional, organism-based; details: NF54, 72 h
How it was run: (§2)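 Late-stage gametocytes stained with MitoTracker Red, imaged, and scored by viable elongated MTR-positive morphology. % inhibition set relative to a puromycin 100% inhibition control. Compounds in 4% DMSO, top concentration 120 or 40 μM. IC50 from 21 serial dilutions. Mean of two independent experiments, each in duplicate.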

[6] = tested on: Plasmodium berghei; assay: Antiplasmodial activity against Plasmodium berghei infected in mouse assessed as reduction in parasitemia level at 50 mg/kg, po dosed once daily for 4 days on 4, 24, 48 and 72 hrs post infection and measured on day 4; format: functional
How it was run: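 Peters 4-day test in P. berghei-infected mice, n = 3 per group. 50 mg/kg given orally once daily at 4, 24, 48 and 72 h postinfection. Dosed as a solution or suspension in 70/30 Tween 80/ethanol diluted 10× with water. Parasitemia read from blood taken on day 4 (96 h postinfection), expressed as % reduction versus an infected untreated control.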

[7] = tested on: Plasmodium berghei; assay: Antiplasmodial activity against Plasmodium berghei infected in mouse assessed as […] in mouse survival at 50 mg/kg, po dosed once daily for 4 days on 4, 24, 48 and 72 hrs post infection and measured on day 4 (reference value: 4 days); format: functional
How it was run: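 Standard Peters 4-day test in P. berghei-infected mice (n = 3 per group), dosed orally at 4, 24, 48 and 72 h post-infection. Compound was dissolved or suspended in 70/30 Tween 80/ethanol and diluted 10× with water. Blood for parasitemia was taken on day 4 (96 h). Survival was given as mean days, with parasite-free at day 30 taken as cure. Untreated infected controls were euthanized on day 4.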

[8] = Plasma concentration in Plasmodium berghei infected mouse at 50 mg/kg, po dosed once daily for 4 days on 4, 24, 48 and 72 hrs post infection and measured 1 hr post dose by HPLC-MS/MS method; format: ADME, organism-based; design: dose 50 mg/kg, route oral
How it was run: (§3)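 P. berghei-infected mice (n = 3 per group) given oral doses in 70/30 Tween 80/ethanol diluted 10× with water, at 4, 24, 48 and 72 h postinfection. Plasma drug levels (ng/mL) measured at 1, 4 and 24 h after oral treatment.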

[9] = Plasma concentration in Plasmodium berghei infected mouse at 50 mg/kg, po dosed once daily for 4 days on 4, 24, 48 and 72 hrs post infection and measured 4 hrs post dose by HPLC-MS/MS method; format: ADME, organism-based; design: dose 50 mg/kg, route oral; how it was run: as §3
[10] = Plasma concentration in Plasmodium berghei infected mouse at 50 mg/kg, po dosed once daily for 4 days on 4, 24, 48 and 72 hrs post infection and measured 24 hrs post dose by HPLC-MS/MS method; format: ADME, organism-based; design: dose 50 mg/kg, route oral; how it was run: as §3
[11] = tested on: Mus musculus; assay: Toxicity in Plasmodium berghei infected mouse assessed as changes in general behaviors at 50 mg/kg, po dosed once daily for 4 days on 4, 24, 48 and 72 hrs post infection; format: organism-based; design: dose 50 mg/kg, route oral; details: in vivo
How it was run: (§4)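 P. berghei-infected mice (n = 3 per group) received four oral doses at 4, 24, 48 and 72 h post-infection. Vehicle was 70/30 Tween 80/ethanol diluted 10× with water. Mice were watched for acute toxicity signs: death, changes in general behaviour, and changes in physiological activities.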

[12] = tested on: Mus musculus; assay: Toxicity in Plasmodium berghei infected mouse assessed as changes in physiological activities at 50 mg/kg, po dosed once daily for 4 days on 4, 24, 48 and 72 hrs post infection; format: organism-based; design: dose 50 mg/kg, route oral; details: in vivo; how it was run: as §4
[13] = tested on: Mus musculus; assay: Toxicity in Plasmodium berghei infected mouse assessed as mouse mortality level at 50 mg/kg, po dosed once daily for 4 days on 4, 24, 48 and 72 hrs post infection; format: organism-based; design: dose 50 mg/kg, route oral; details: in vivo; how it was run: as §4
[14] = tested on: Plasmodium falciparum; assay: Gametocytocidal activity against transgenic Plasmodium falciparum NF54-pfs16-GFP late stage gametocytes at 120 uM after 72 hrs by mitotracker red CM-H2XRos dye based confocal imaging assay; format: functional; details: NF54, 72 h; how it was run: as §2
[15] = tested on: Plasmodium falciparum; assay: Gametocytocidal activity against transgenic Plasmodium falciparum NF54-pfs16-GFP late stage gametocytes at 40 uM after 72 hrs by mitotracker red CM-H2XRos dye based confocal imaging assay; format: functional; details: NF54, 72 h; how it was run: as §2

Row | IC50 [1] [nM] | IC50 [2] [nM] | SMILES | IC50 [3] [nM] | selectivity ratio [4] | further results
1 | 380 | 620 | COc1ccc(/C=N/N=C(\N)CC(O)c2ccc3ccccc3c2)cc1 (stereo not drawn) | 69000 | 182 | –
2 | 180 | 550 | N/C(CC(O)c1cccc2ccccc12)=N\N=C\c1ccc(F)c(F)c1 (stereo not drawn) | 17000 | 95 | –
3 | – | – | O[C@@H](c1cc(C(F)(F)F)nc2c(C(F)(F)F)cccc12)[C@H]1CCCCN1 (relative stereo) [(S,R)-MEFLOQUINE] | 4500 | – | IC50 [5]: 100 nM
4 | 510 | 380 | N/C(CC(O)c1cccc2ccccc12)=N\N=C\c1ccco1 (stereo not drawn) | 145000 | 284 | –
5 | 83 | 210 | COc1ccc(/C=N/N=C(\N)CC(O)c2cccc3ccccc23)cc1 (stereo not drawn) | 6300 | 76 | –
6 | – | – | CCN(CC)CCCC(C)Nc1ccnc2cc(Cl)ccc12 (stereo not drawn) [CHLOROQUINE] | 78000 | – | inhibition at 120 µM [14]: 44%
7 | 1100 | 1300 | CCOc1cc(/C=N/N=C(\N)CC(O)c2ccc3ccccc3c2)ccc1O (stereo not drawn) | 78000 | 71 | –
8 | 1900 | 700 | N/C(CC(O)c1ccc2ccccc2c1)=N\N=C\c1ccc(Cl)c(Cl)c1 (stereo not drawn) | 100000 | 52 | –
9 | > 10000 | > 10000 | N/C(CC(O)c1ccc2ccccc2c1)=N\N=C\c1ccco1 (stereo not drawn) | – | – | –
10 | > 10000 | > 10000 | N/C(CC(O)c1ccc2ccccc2c1)=N\N=C\c1ccc(C(F)(F)F)cc1 (stereo not drawn) | – | – | –
11 | 250 | 450 | CCOc1cc(/C=N/N=C(\N)CC(O)c2cccc3ccccc23)ccc1O (stereo not drawn) | 4200 | 17 | –
12 | > 10000 | > 10000 | N/C(=N\N=C\c1ccccc1)C(O)c1ccc2ccccc2c1 (stereo not drawn) | – | – | –
13 | 190 | 190 | N/C(CC(O)c1cccc2ccccc12)=N\N=C\c1ccc(F)cc1F (stereo not drawn) | 4200 | 22 | –
14 | 110 | 300 | N/C(CC(O)c1cccc2ccccc12)=N\N=C\c1ccc(C(F)(F)F)cc1 (stereo not drawn) | 26000 | 234 | –
15 | 250 | 190 | N/C(CC(O)c1cccc2ccccc12)=N\N=C\c1ccc(Cl)c(Cl)c1 (stereo not drawn) | 16000 | 63 | –
16 | 16 | 28 | N/C(CC(O)c1cc2ccccc2c2ccccc12)=N\N=C\c1ccccc1 (stereo not drawn) | 6100 | 383 | IC50 [5]: 180 nM
17 | > 10000 | > 10000 | N/C(CC(O)c1ccc2ccccc2c1)=N\N=C\c1cccnc1 (stereo not drawn) | – | – | –
18 | 3000 | 3900 | N/C(=N\N=C\c1ccccc1)C(O)c1cccc2ccccc12 (stereo not drawn) | 300000 | 100 | –
19 | 190 | 62 | Cc1ccc(/C=N/N=C(\N)CC(O)c2cccc3ccccc23)cc1 (stereo not drawn) | 6800 | 36 | –
20 | 91 | 94 | N/C(CC(O)c1cccc2ccccc12)=N\N=C\c1cccc(Br)c1 (stereo not drawn) | 3900 | 43 | –
21 | 2700 | 1100 | N/C(CC(O)c1cccc2ccccc12)=N\N=C\c1cccnc1 (stereo not drawn) | 22000 | 8 | –
22 | 100 | 240 | N/C(CC(O)c1cccc2ccccc12)=N\N=C\c1ccccc1 (stereo not drawn) | 17000 | 170 | –
23 | 400 | 740 | C/C(=N\N=C(/N)CC(O)c1cccc2ccccc12)c1ccc(F)cc1 (stereo not drawn) | 34000 | 86 | –
24 | 540 | 380 | Cc1ccc(/C=N/N=C(\N)CC(O)c2ccc3ccccc3c2)cc1 (stereo not drawn) | 103000 | 190 | –
25 | 2000 | 2500 | N/C(CC(O)c1ccc2ccccc2c1)=N\N=C\c1ccc(F)cc1 (stereo not drawn) | > 298000 | > 149 | inhibition at 40 µM [15]: 25%
26 | 4000 | > 10000 | N/C(CC(O)c1ccc2ccccc2c1)=N\N=C\c1ccc(F)cc1F (stereo not drawn) | 93000 | 23 | –
27 | 240 | 610 | CCC/C(=N\N=C(/N)CC(O)c1cccc2ccccc12)c1ccccc1 (stereo not drawn) | 29000 | 120 | –

Row | SMILES | IC50 [1] [nM] | IC50 [2] [nM] | IC50 [3] [nM] | selectivity ratio [4] | further results
28 | COc1cc([C@@H]2c3cc4c(cc3[C@H](O)[C@H]3COC(=O)[C@H]23)OCO4)cc(OC)c1OC [PODOFILOX] | 9200 | 8300 | 9.7 | 0.0016 | –
29 | N/C(CC(O)c1cc2ccccc2c2ccccc12)=N\N=C\c1ccc(F)cc1 (stereo not drawn) | 8.3 | 11 | 16000 | 1890 | IC50 [5]: 370 nM; inhibition in vivo at 50 mg/kg [6]: 99.6%; MSD [7]: 10 days; concentration at 1 h [8]: 4690 ng/mL; concentration at 4 h [9]: 3100 ng/mL; concentration at 24 h [10]: 86.1 ng/mL; Activity [11]: Non-toxic; Activity [12]: Non-toxic; Activity [13]: Non-toxic
30 | C[C@H]1[C@H](OC(=O)CCC(=O)O)O[C@@H]2O[C@@]3(C)CC[C@H]4[C@H](C)CC[C@@H]1[C@@]24OO3 [ARTESUNATE] | – | 2 | 24000 | – | IC50 [5]: 44 nM
31 | N/C(CC(O)c1cccc2ccccc12)=N\N=C\c1ccc(F)cc1 (stereo not drawn) | 60 | 200 | 19000 | 321 | IC50 [5]: 780 nM; inhibition in vivo at 50 mg/kg [6]: 40%; MSD [7]: 6.7 days; concentration at 1 h [8]: 316 ng/mL; concentration at 4 h [9]: 145 ng/mL; concentration at 24 h [10]: < 5 ng/mL

Reference: ChEMBL document CHEMBL3351566, “Blood schizontocidal and gametocytocidal activity of 3-hydroxy-N'-arylidenepropanehydrazonamides: a new class of antiplasmodial compounds” (J Med Chem, 2014)
